What is called Kd is a measure of binding affinity in units of concentration.

Positions of bridges follow the written chain, without caps; N, C: chain ends. Non-standard residues stand in square brackets, D forms with d. Residues, ends and D or L forms follow the SMILES beside them. NMeA = CN[C@@H](C)C(=O)O; Sar = CNCC(=O)O

Assay [1] addresses Vasopressin V2 receptor (Bos taurus, UniProt P48044). Put plainly: ChEBML_214690. An excerpt: Binding affinity against plasma membrane from bovine kidney inner medulla using [3H]AVP as a radioligand
Assay [2] deals with Vasopressin V1a/V1b receptor (Rattus norvegicus, UniProt P30560+P48974). Put plainly: Binding affinity against plasma membrane from rat liver using [3H]-AVP as a radioligand. An outline of the steps: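 Competition binding with [3H]AVP to plasma membranes, 30 min incubation; for rat liver membranes the standard medium included bacitracin (1 mg/mL). Apparent KD and slope factor b from weighted nonlinear least-squares fit of displacement curves to logistic curves; [3H]AVP parameters from direct binding. Mean ±SE of two experiments.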
Sequence of Vasopressin V1a/V1b receptor (P30560 whole entry): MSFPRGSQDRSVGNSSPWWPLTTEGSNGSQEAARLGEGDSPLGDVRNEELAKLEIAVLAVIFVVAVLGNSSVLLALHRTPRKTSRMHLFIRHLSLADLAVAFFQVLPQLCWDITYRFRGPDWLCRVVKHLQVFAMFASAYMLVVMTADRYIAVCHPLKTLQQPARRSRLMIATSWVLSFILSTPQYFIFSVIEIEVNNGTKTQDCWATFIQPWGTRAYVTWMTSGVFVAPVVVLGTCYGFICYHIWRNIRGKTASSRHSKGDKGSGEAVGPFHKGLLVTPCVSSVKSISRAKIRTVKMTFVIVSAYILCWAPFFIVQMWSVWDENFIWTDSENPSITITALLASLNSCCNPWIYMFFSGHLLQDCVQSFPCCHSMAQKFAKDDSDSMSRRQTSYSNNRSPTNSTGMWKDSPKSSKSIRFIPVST
Sequence of Vasopressin V1a/V1b receptor (P48974 whole entry): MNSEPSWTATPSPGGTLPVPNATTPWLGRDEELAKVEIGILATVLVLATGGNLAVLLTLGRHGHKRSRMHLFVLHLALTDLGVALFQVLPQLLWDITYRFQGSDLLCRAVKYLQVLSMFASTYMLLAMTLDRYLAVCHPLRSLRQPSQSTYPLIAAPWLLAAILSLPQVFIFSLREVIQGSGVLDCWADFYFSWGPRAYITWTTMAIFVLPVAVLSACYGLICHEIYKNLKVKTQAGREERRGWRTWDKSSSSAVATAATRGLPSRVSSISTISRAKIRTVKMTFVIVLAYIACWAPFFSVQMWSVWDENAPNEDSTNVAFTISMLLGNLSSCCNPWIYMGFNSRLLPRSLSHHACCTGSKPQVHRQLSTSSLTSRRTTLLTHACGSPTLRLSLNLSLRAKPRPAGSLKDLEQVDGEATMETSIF

Sequence of Vasopressin V2 receptor (P48044 whole entry): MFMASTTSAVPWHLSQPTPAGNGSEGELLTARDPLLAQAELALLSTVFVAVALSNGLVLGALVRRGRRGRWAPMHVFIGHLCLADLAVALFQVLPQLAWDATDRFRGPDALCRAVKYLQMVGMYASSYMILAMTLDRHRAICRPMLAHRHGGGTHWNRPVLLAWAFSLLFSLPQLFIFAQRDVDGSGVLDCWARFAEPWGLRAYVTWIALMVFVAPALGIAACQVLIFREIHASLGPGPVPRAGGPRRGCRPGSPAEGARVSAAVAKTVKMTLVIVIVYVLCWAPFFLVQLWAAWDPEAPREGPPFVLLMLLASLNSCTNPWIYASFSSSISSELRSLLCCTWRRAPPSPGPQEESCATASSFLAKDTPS

Compound `CC(C)[C@H]1NC(=O)[C@H](Cc2ccccc2)NC(=O)[C@@H](Cc2ccc(O)cc2)NC(=O)CCSSC[C@@H](C(=O)N(C)[C@@H](C)C(=O)N[C@@H](CCCN=C(N)N)C(=O)NCC(N)=O)NC(=O)[C@H](CC(N)=O)NC1=O` had a dissociation constant (Kd) in assay [1] of 9.4 nM.
Regarding `C[C@@H](C(=O)N[C@@H](CCCN=C(N)N)C(=O)NCC(N)=O)N(C)C(=O)[C@@H]1CSSC[C@H](N)C(=O)N[C@@H](Cc2ccccc2)C(=O)N[C@@H](Cc2ccccc2)C(=O)N[C@@H](CCC(N)=O)C(=O)N[C@@H](CC(N)=O)C(=O)N1` (H-CFFQNC[NMeA]RG-NH2; disulfide 1-6), the Kd in assay [2] is 110 nM.
For the compound `CC(C)[C@@H]1NC(=O)[C@H](Cc2ccccc2)NC(=O)[C@H](Cc2ccc(O)cc2)NC(=O)[C@@H](N)CSSC[C@@H](C(=O)N(C)CC(=O)N[C@@H](CCCNC(=N)N)C(=O)NCC(N)=O)NC(=O)[C@H](CC(N)=O)NC1=O` (H-CYFVNC[Sar]RG-NH2; disulfide 1-6), the dissociation constant Kd in assay [1] was found to be 9.4 nM; in assay [2], 110 nM.

For the origin of these results see BindingDB's records for doi:10.1021/jm00151a016 (1986).
